Test results: ChEMBL document CHEMBL1121573, “2-(Aminomethyl)phenols, a new class of saluretic agents. 1. Effects of nuclear substitution” (J Med Chem, 1980)

Legend:
Rattus norvegicus [1] = experiment: Oral diuretic activity was evaluated by measuring Na+ excretion in Rat at 9 mg/kg […] ( 0-5 hr ); type: ADME, organism-based, Urine; parameters: dose 9 mg/kg; conditions: in vivo, ip
Summary of the method: (§1)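 Female Charles-River rats (150–170 g) were kept overnight on a sugar diet with water ad libitum. Compound was dissolved in DMF, then diluted with water containing Tween 80 (3 drops/100 mL) to a final 4% DMF, and given po in 5.0 mL. Rats were housed three per metabolism cage. Urine from 0–5 h was analysed for Na+, K+ and Cl−, with concurrent placebo controls. Values are mequiv × 100 per cage, geometric mean of three cages per dose.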

Canis familiaris [2] = experiment: Oral diuretic activity was evaluated by measuring Na+ excretion in dog at 1 mg/kg after ip administration ( 0-6 hr ); type: ADME, organism-based, Canis lupus familiaris, Urine; parameters: dose 1 mg/kg, route intraperitoneal; conditions: in vivo
Summary of the method: (§2)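 Spontaneous urine was pooled with bladder urine collected by catheterization at 6 h. Volume was measured and Na+, K+ and Cl− were determined by standard methods. Values are geometric means.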

Canis familiaris [3] = experiment: Oral diuretic activity was evaluated by measuring K+ excretion in dog at 5 mg/kg after ip administration ( 0-6 hr ); type: ADME, organism-based, Canis lupus familiaris, Urine; parameters: dose 5 mg/kg, route intraperitoneal; conditions: in vivo; summary of the method: as §2
Rattus norvegicus [4] = experiment: Oral diuretic activity was evaluated by measuring Na+ excretion in Rat at 27 mg/kg after […] ( 0-5 hr ); type: ADME, organism-based, Urine; parameters: dose 27 mg/kg; summary of the method: as §1
Rattus norvegicus [5] = experiment: Oral diuretic activity was evaluated by measuring Na+ excretion in Rat at 3 mg/kg […] ( 0-5 hr ); type: ADME, organism-based, Urine; parameters: dose 3 mg/kg; conditions: in vivo, ip; summary of the method: as §1
Rattus norvegicus [6] = experiment: Oral diuretic activity was evaluated by measuring Na+ excretion in Rat at 81 mg/kg […] ( 0-5 hr ); type: ADME, organism-based, Urine; parameters: dose 81 mg/kg; summary of the method: as §1
Canis familiaris [7] = experiment: Oral diuretic activity was evaluated by measuring Na+ excretion in dog at 5 mg/kg after ip administration ( 0-6 hr ); type: ADME, organism-based, Canis lupus familiaris, Urine; parameters: dose 5 mg/kg, route intraperitoneal; conditions: in vivo
Summary of the method: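 Urine collected over 0–6 h: spontaneous voids were pooled with bladder urine taken by catheterization at 6 h. Urine volume was measured, and aliquots were analysed for Na+, K+ and Cl− by standard methods. Electrolyte excretion is reported as geometric means.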

Canis familiaris [8] = experiment: Compound administered intravenously at a dose of 5 mg/kg was evaluated for salidiuretic activity measured as sodium ion excretion in Dog; type: ADME, organism-based, Canis lupus familiaris, Urine; parameters: dose 5 mg/kg, route intravenous; conditions: in vivo, iv
Summary of the method: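 Conditioned female mongrel dogs, postabsorptive, water-loaded (500 mL po) 1 h before sodium pentobarbital anesthesia (30 mg/kg iv). Bladder catheter; creatinine 4 g sc; phosphate–mannitol buffer pH 7.4 infused (3.0 mL/min) throughout. […] Urine Na+ measured; response scored 0–6.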

Rattus norvegicus [9] = experiment: Oral diuretic activity was evaluated by measuring K+ excretion in Rat at 3 mg/kg […] ( 0-5 hr ); type: ADME, organism-based, Urine; parameters: dose 3 mg/kg
Summary of the method: (§3)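 Female Charles-River rats (150–170 g) were kept overnight on a sugar diet with water ad libitum. Test substance was dissolved in DMF and diluted with water containing Tween 80 to a final 4% DMF vehicle, then given po in 5.0 mL. Rats were housed three per metabolism cage, and 0–5 h urine was assayed for Na⁺, K⁺ and Cl⁻ alongside concurrent placebo groups. Values are mequiv × 100 per cage, geometric means of three cages per dose.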

Rattus norvegicus [10] = experiment: Oral diuretic activity was evaluated by measuring K+ excretion in Rat at 81 mg/kg after […] ( 0-5 hr ); type: ADME, organism-based, Urine; parameters: dose 81 mg/kg; conditions: in vivo; summary of the method: as §3
Rattus norvegicus [11] = experiment: Oral diuretic activity was evaluated by measuring K+ excretion in Rat at 9 mg/kg […] ( 0-5 hr ); type: ADME, organism-based, Urine; parameters: dose 9 mg/kg; summary of the method: as §3
Canis familiaris [12] = experiment: Oral diuretic activity was evaluated by measuring K+ excretion in dog at 1 mg/kg after […] ( 0-6 hr ); type: ADME, organism-based, Canis lupus familiaris, Urine; parameters: dose 1 mg/kg; conditions: in vivo; summary of the method: as §2
Rattus norvegicus [13] = experiment: Evaluated for salidiuretic activity measured as sodium ion excretion in Rat, administered orally at a dose of 50 mg/kg; type: functional, Urine; parameters: unit not given beside the values; conditions: route oral
Summary of the method: (§4)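 Female Charles-River rats (150–170 g), overnight on sugar diet with water ad libitum. Compound dissolved in DMF, diluted with water containing Tween 80 (final 4% DMF), given po in 5.0 mL; concurrent vehicle placebo. Three rats per metabolism cage; 0–5 h urine analysed for Na+, K+, Cl-. Values: mequiv × 100 per cage, geometric means of three cages per dose; scored 0–6 by Na+.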

[14] = Compound administered orally at a dose of 5 mg/kg was evaluated for salidiuretic activity measured as sodium ion excretion in Rat; type: organism-based; parameters: dose 5 mg/kg; conditions: Urine; summary of the method: as §4
Canis familiaris [15] = experiment: Oral diuretic activity was evaluated by measuring Cl- excretion in dog at 5 mg/kg after […] ( 0-6 hr ); type: ADME, organism-based, Canis lupus familiaris, Urine; parameters: dose 5 mg/kg, route intraperitoneal; conditions: in vivo
[16] = Evaluated for salidiuretic activity measured as sodium ion excretion in Rat, administered orally at a dose of 16.5 mg/kg; type: organism-based; parameters: dose 16.5 mg/kg; conditions: Urine; summary of the method: as §4
Rattus norvegicus [17] = experiment: Oral diuretic activity was evaluated by measuring Cl- excretion in Rat at 3 mg/kg after […] ( 0-5 hr ); type: ADME, organism-based, Urine; parameters: dose 3 mg/kg, route intraperitoneal; conditions: in vivo
Rattus norvegicus [18] = experiment: Oral diuretic activity was evaluated by measuring Cl- excretion in Rat at 9 mg/kg […] ( 0-5 hr ); type: ADME, organism-based, Urine; parameters: dose 9 mg/kg; conditions: in vivo; summary of the method: as §3
Canis familiaris [19] = experiment: Oral diuretic activity was evaluated by measuring Cl- excretion in dog at 1 mg/kg after […] ( 0-6 hr ); type: ADME, organism-based, Canis lupus familiaris, Urine; parameters: dose 1 mg/kg, route intraperitoneal; conditions: in vivo
Rattus norvegicus [20] = species on record: Rattus norvegicus; experiment: Time taken for the decrease in arterial pressure was measured; type: functional, Artery
Rattus norvegicus [21] = experiment: Maximum fall in mean arterial blood pressure was measured in SH rats when compound was administered at 30 mg/kg perorally; type: functional; conditions: route oral
Rattus norvegicus [22] = experiment: Oral diuretic activity was evaluated by measuring K+ excretion in Rat at 27 mg/kg after po administration ( 0-5 hr ); conditions: in vivo
Rattus norvegicus [23] = experiment: Oral diuretic activity was evaluated by measuring Cl- excretion in Rat at 27 mg/kg after po administration ( 0-5 hr ); conditions: in vivo
Rattus norvegicus [24] = experiment: Oral diuretic activity was evaluated by measuring Cl- excretion in Rat at 81 mg/kg after po administration ( 0-5 hr ); conditions: in vivo
Rattus norvegicus [25] = experiment: Compound administered orally at a dose of 1 mg/kg was evaluated for salidiuretic activity measured as sodium ion excretion in Rat; conditions: in vivo, po

SMILES: COc1c(Cl)c(O)c(CN)c(OC)c1Cl.Cl
- Diuretic activity (Rattus norvegicus [1]): 1.58
- Diuretic activity (Canis familiaris [2]): 17.78
- Diuretic activity (Canis familiaris [3]): 8
- Diuretic activity (Rattus norvegicus [4]): 1.61
- Diuretic activity (Rattus norvegicus [5]): 0.86
- Diuretic activity (Rattus norvegicus [6]): 2.17
- Diuretic activity (Canis familiaris [7]): 42.5
- Diuretic activity (Canis familiaris [8]): > 900
- Diuretic activity (Rattus norvegicus [9]): 0.26
- Diuretic activity (Rattus norvegicus [10]): 0.39
- Diuretic activity (Rattus norvegicus [11]): 0.42
- Diuretic activity (Canis familiaris [12]): 4.78
- Diuretic activity (Rattus norvegicus [13]): 3.6
- Diuretic activity [14]: 2.6
- Diuretic activity (Canis familiaris [15]): 54.5
- Diuretic activity [16]: 3.3
- Diuretic activity (Rattus norvegicus [17]): 1.25
- Diuretic activity (Rattus norvegicus [18]): 2.36
- Diuretic activity (Canis familiaris [19]): 24.67
- Duration (Rattus norvegicus [20]): 12 h
- MAP (Rattus norvegicus [21]): 19 mmHg
- Diuretic activity (Rattus norvegicus [22]): 0.42
- Diuretic activity (Rattus norvegicus [23]): 2.51
- Diuretic activity (Rattus norvegicus [24]): 3.26
- Diuretic activity (Rattus norvegicus [25]): 0.7
